By MIC80 is commonly meant the lowest concentration that inhibits either 80% of growth or 80% of the strains tested, depending on the study. A lower MIC80 goes with higher susceptibility.

Results on twelve compounds are retold here after ChEMBL document CHEMBL1158372, “Design, synthesis, and biological evaluation of novel triazole derivatives as inhibitors of cytochrome P450 14alpha-demethylase” (2009).

Holding throughout (format): functional
The subject of one assay is Cryptococcus neoformans. Briefly: Antifungal activity against Cryptococcus neoformans ATCC 32609 after 72 hrs by micro-broth dilution method. Particulars: ATCC 32609, 72 h. The gist of the method:
(§1)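 NCCLS (M27-A2) broth microdilution in 96-well format. Compounds in DMSO, serially diluted in growth medium, inoculated, incubated at 35 °C, and read at 24 h (C. albicans ATCC76615) or 72 h (Cry. neoformans ATCC32609). MIC80 is the first well with about 80% less growth than the drug-free well. Three independent runs per agent; the mean of replicates is reported.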
On the technique in general: Dilution methods test growth across graded concentrations, often in twofold steps.

For a further assay, the system named is Aspergillus fumigatus. Briefly: Antifungal activity against Aspergillus fumigatus by micro-broth dilution method. Summed up:
(§2)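 Broth microdilution in 96-well plates following the NCCLS method. DMSO solutions of test agents were serially diluted in growth medium, inoculated, and incubated at 35 °C. MIC80 is the first well showing roughly 80% growth reduction versus the drug-free control. C. albicans ATCC76615 and Cry. neoformans ATCC32609 served as quality-control strains. Each test was done three times; the mean of replicates is reported.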

For the next assay, the system named is Nannizzia gypsea. Briefly: Antifungal activity against Microsporum gypseum by micro-broth dilution method. Summed up:
as §2

The test system of another assay is Candida parapsilosis. Briefly: Antifungal activity against Candida parapsilosis by micro-broth dilution method. Particulars: Lodderomyces parapsilosis. Summed up: as §2
A further assay deals with Candida albicans. Briefly: Antifungal activity against Candida albicans ATCC 76615 after 24 hrs by micro-broth dilution method. The following applies: ATCC 76615, 24 h. The gist of the method:
as §1

Another assay relates to Candida tropicalis. Briefly: Antifungal activity against Candida tropicalis by micro-broth dilution method. The gist of the method: as §2
For a further assay, the system named is Trichophyton rubrum. Briefly: Antifungal activity against Trichophyton rubrum by micro-broth dilution method. Summed up:
as §2

The test system of a further assay is Pichia kudriavzevii. Briefly: Antifungal activity against Candida krusei by micro-broth dilution method. Summed up:
as §2

In brackets after ≈: the same amount, converted by molar mass. Bounds are passed on as bounds.

As for `C=CCN(Cc1ccccc1Cl)CC(O)(Cn1cncn1)c1ccc(F)cc1F` (stereo unspecified), the MIC80 is 0.25 µg/mL (≈ 0.597 µM) with Cryptococcus neoformans; greater than 64 µg/mL in the assay on Aspergillus fumigatus; 0.0625 µg/mL (≈ 0.149 µM) against Nannizzia gypsea; 0.0625 µg/mL (≈ 0.149 µM) with Candida parapsilosis; 0.0156 µg/mL (≈ 0.0372 µM) against Candida albicans; 0.25 µg/mL (≈ 0.597 µM) against Candida tropicalis. In addition, the values for the MIC80 with Trichophyton rubrum and in the assay with Pichia kudriavzevii were 1 µg/mL (≈ 2.39 µM) and 0.0625 µg/mL (≈ 0.149 µM), respectively.
In the case of `C=CCN(Cc1ccc(F)cc1)CC(O)(Cn1cncn1)c1ccc(F)cc1F` (stereo unspecified), the MIC80 with Cryptococcus neoformans was 0.0625 µg/mL (≈ 0.155 µM); against Aspergillus fumigatus it was greater than 64 µg/mL; in the assay with Nannizzia gypsea, 0.0156 µg/mL (≈ 0.0388 µM); against Candida parapsilosis it was 0.0625 µg/mL (≈ 0.155 µM); with Candida albicans it was 0.0156 µg/mL (≈ 0.0388 µM); in the assay on Candida tropicalis, 0.0625 µg/mL (≈ 0.155 µM). The MIC80 with Trichophyton rubrum is 1 µg/mL (≈ 2.48 µM); against Pichia kudriavzevii, 0.0625 µg/mL (≈ 0.155 µM).
As to `C=CCN(Cc1ccccc1C)CC(O)(Cn1cncn1)c1ccc(F)cc1F` (stereo unspecified), the MIC80 against Cryptococcus neoformans was 0.0625 µg/mL (≈ 0.157 µM); in the assay on Aspergillus fumigatus, greater than 64 µg/mL; with Nannizzia gypsea it was 0.0039 µg/mL (≈ 0.00979 µM); in the assay on Candida parapsilosis, 0.0625 µg/mL (≈ 0.157 µM); with Candida albicans, 0.0156 µg/mL (≈ 0.0392 µM); in the assay with Candida tropicalis it was 0.0625 µg/mL (≈ 0.157 µM). In addition, the MIC80 against Trichophyton rubrum and in the assay on Pichia kudriavzevii was 0.0625 µg/mL (≈ 0.157 µM) in each case.
With `C=CCN(Cc1ccc(Cl)cc1)CC(O)(Cn1cncn1)c1ccc(F)cc1F` (stereo unspecified), the MIC80 in the assay with Cryptococcus neoformans was found to be 0.25 µg/mL (≈ 0.597 µM); against Aspergillus fumigatus, 16 µg/mL (≈ 38.2 µM); in the assay on Nannizzia gypsea, 0.0625 µg/mL (≈ 0.149 µM); against Candida parapsilosis, 0.25 µg/mL (≈ 0.597 µM); in the assay with Candida albicans, 0.25 µg/mL (≈ 0.597 µM); with Candida tropicalis, 0.25 µg/mL (≈ 0.597 µM). Moreover, the MIC80 against Trichophyton rubrum amounted to 0.25 µg/mL (≈ 0.597 µM); with Pichia kudriavzevii, 0.0625 µg/mL (≈ 0.149 µM).
Regarding `C=CCN(Cc1ccccc1Br)CC(O)(Cn1cncn1)c1ccc(F)cc1F` (stereo unspecified), the MIC80 against Cryptococcus neoformans was 0.25 µg/mL (≈ 0.54 µM); with Aspergillus fumigatus it was greater than 64 µg/mL; against Nannizzia gypsea, 0.0156 µg/mL (≈ 0.0337 µM); against Candida parapsilosis, 0.25 µg/mL (≈ 0.54 µM); in the assay on Candida albicans, 0.0625 µg/mL (≈ 0.135 µM); in the assay on Candida tropicalis, 0.0625 µg/mL (≈ 0.135 µM). The MIC80 with Trichophyton rubrum and with Pichia kudriavzevii was 0.25 µg/mL (≈ 0.54 µM) in each case.
With `C=CCN(Cc1ccc([N+](=O)[O-])cc1)CC(O)(Cn1cncn1)c1ccc(F)cc1F` (stereo unspecified), the MIC80 in the assay on Cryptococcus neoformans was 0.25 µg/mL (≈ 0.582 µM); with Aspergillus fumigatus, greater than 64 µg/mL; with Nannizzia gypsea, 0.0156 µg/mL (≈ 0.0363 µM); with Candida parapsilosis, 0.0625 µg/mL (≈ 0.146 µM); against Candida albicans, 0.0156 µg/mL (≈ 0.0363 µM); against Candida tropicalis, 0.25 µg/mL (≈ 0.582 µM). Further, the MIC80 with Trichophyton rubrum was 0.25 µg/mL (≈ 0.582 µM); with Pichia kudriavzevii, 0.0625 µg/mL (≈ 0.146 µM).
Turning to `C=CCN(Cc1ccc(C(=O)OC)cc1)CC(O)(Cn1cncn1)c1ccc(F)cc1F` (stereo unspecified), the MIC80 against Cryptococcus neoformans is 0.25 µg/mL (≈ 0.565 µM); with Aspergillus fumigatus, greater than 64 µg/mL; in the assay with Nannizzia gypsea, 0.0156 µg/mL (≈ 0.0353 µM); against Candida parapsilosis it was 0.25 µg/mL (≈ 0.565 µM); against Candida albicans it was 0.0625 µg/mL (≈ 0.141 µM); in the assay on Candida tropicalis, 0.0625 µg/mL (≈ 0.141 µM). The MIC80 worked out at 0.25 µg/mL (≈ 0.565 µM) with Trichophyton rubrum and 0.0625 µg/mL (≈ 0.141 µM) against Pichia kudriavzevii.
For `C=CCN(Cc1ccc(C(=O)OC(C)C)cc1)CC(O)(Cn1cncn1)c1ccc(F)cc1F` (stereo unspecified), the MIC80 was 1 µg/mL (≈ 2.13 µM) in the assay on Cryptococcus neoformans; greater than 64 µg/mL with Aspergillus fumigatus; 0.0156 µg/mL (≈ 0.0332 µM) in the assay on Nannizzia gypsea; 1 µg/mL (≈ 2.13 µM) with Candida parapsilosis; 0.25 µg/mL (≈ 0.531 µM) in the assay with Candida albicans; 1 µg/mL (≈ 2.13 µM) with Candida tropicalis. In addition, the figures for the MIC80 in the assay with Trichophyton rubrum and against Pichia kudriavzevii were 1 µg/mL (≈ 2.13 µM) and 0.25 µg/mL (≈ 0.531 µM), respectively.
Consider `C=CCN(Cc1ccc(C(=O)Oc2ccccc2)cc1)CC(O)(Cn1cncn1)c1ccc(F)cc1F` (stereo unspecified), for which the MIC80 against Cryptococcus neoformans was 1 µg/mL (≈ 1.98 µM); against Aspergillus fumigatus, greater than 64 µg/mL; against Nannizzia gypsea, 1 µg/mL (≈ 1.98 µM); against Candida parapsilosis it was 1 µg/mL (≈ 1.98 µM); against Candida albicans, 1 µg/mL (≈ 1.98 µM); in the assay with Candida tropicalis, 1 µg/mL (≈ 1.98 µM). The MIC80 in the assay on Trichophyton rubrum stood at 16 µg/mL (≈ 31.7 µM); in the assay on Pichia kudriavzevii, 1 µg/mL (≈ 1.98 µM).
For the compound `C=CCN(Cc1ccc(C(=O)OCC(C)C)cc1)CC(O)(Cn1cncn1)c1ccc(F)cc1F` (stereo unspecified), the MIC80 is 1 µg/mL (≈ 2.06 µM) against Cryptococcus neoformans; greater than 64 µg/mL in the assay with Aspergillus fumigatus; 0.25 µg/mL (≈ 0.516 µM) in the assay on Nannizzia gypsea; 0.25 µg/mL (≈ 0.516 µM) with Candida parapsilosis; 1 µg/mL (≈ 2.06 µM) in the assay with Candida albicans; 1 µg/mL (≈ 2.06 µM) against Candida tropicalis. Besides, the MIC80 in the assay on Trichophyton rubrum was 0.0625 µg/mL (≈ 0.129 µM); with Pichia kudriavzevii it was 1 µg/mL (≈ 2.06 µM).
For the compound `C=CCN(Cc1ccc(C)cc1)CC(O)(Cn1cncn1)c1ccc(F)cc1F` (stereo unspecified), the MIC80 against Cryptococcus neoformans was 0.0625 µg/mL (≈ 0.157 µM); in the assay on Aspergillus fumigatus, greater than 64 µg/mL; in the assay with Nannizzia gypsea, 0.0156 µg/mL (≈ 0.0392 µM); in the assay on Candida parapsilosis, 0.25 µg/mL (≈ 0.627 µM); against Candida albicans, 0.0156 µg/mL (≈ 0.0392 µM); in the assay on Candida tropicalis, 0.25 µg/mL (≈ 0.627 µM). Further, the MIC80 against Trichophyton rubrum came out at 1 µg/mL (≈ 2.51 µM); in the assay on Pichia kudriavzevii, 0.0625 µg/mL (≈ 0.157 µM).
As to `C=CCN(Cc1ccc(C(=O)Oc2ccc(Cl)cc2)cc1)CC(O)(Cn1cncn1)c1ccc(F)cc1F` (stereo unspecified), the MIC80 is 16 µg/mL (≈ 29.7 µM) against Cryptococcus neoformans; greater than 64 µg/mL in the assay with Aspergillus fumigatus; 0.25 µg/mL (≈ 0.464 µM) against Nannizzia gypsea; 1 µg/mL (≈ 1.86 µM) against Candida parapsilosis; 1 µg/mL (≈ 1.86 µM) against Candida albicans; 4 µg/mL (≈ 7.42 µM) in the assay with Candida tropicalis. Further, the MIC80 with Trichophyton rubrum and in the assay with Pichia kudriavzevii was 4 µg/mL (≈ 7.42 µM) each time.
